Test results reported in ChEMBL document CHEMBL3414479, “Structure-based lead optimization and biological evaluation of BAX direct activators as novel potential anticancer agents” (J Med Chem, 2015).
Active and inactive are the calls of the source. The rule behind the calls is not given here.

Experiments:
[1] = target: Apoptosis regulator Bcl-2 (Homo sapiens, UniProt P10415); assay: Displacement of FITC-BIM from recombinant human Bcl-2 expressed in Escherichia coli after 30 mins by fluorescence polarization assay
How it was run: (§1)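 Fluorescence polarization competition: serial compound dilutions in 20 mM Hepes-KOH pH 7.4, 150 mM NaCl with 50 nM FITC-BIM; after 5 min, E. coli-expressed recombinant protein added at 1 µM; polarization read after 30 min incubation. Triplicates; Ki from nonlinear regression of competitive binding curves.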

[2] = target: Bcl-2-like protein 1 (Homo sapiens, UniProt Q07817); assay: Displacement of FITC-BIM from recombinant human Bcl-XL expressed in Escherichia coli after 30 mins by fluorescence polarization assay; how it was run: as §1
[3] = test system: MEF; assay: Induction of apoptosis in MEF assessed as appearance of fragmented nuclei and cell membrane blebbing at 15 uM after 24 hrs by DAPI staining; assay type: functional, cell-based; conditions: Mus musculus
How it was run: (§2)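 MEF wild-type or knockout clones (Bcl2, Bad, Bid, Bak, Bax, Bax/Bak) treated 24 h with compound (15 µM for single-concentration data) or 0.1% DMSO vehicle; apoptosis scored by fragmented nuclei and membrane blebbing. EC50 values are means of three experiments with s.d.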

[4] = test system: MEF; assay: Induction of apoptosis in Bcl2-deficient MEF assessed as appearance of fragmented nuclei and cell membrane blebbing at 15 uM after 24 hrs by DAPI staining; assay type: functional, cell-based; conditions: Mus musculus; how it was run: as §2
[5] = test system: MEF; assay: Induction of apoptosis in Bad-deficient MEF assessed as appearance of fragmented nuclei and cell membrane blebbing at 15 uM after 24 hrs by DAPI staining; assay type: functional, cell-based; conditions: Mus musculus; how it was run: as §2
[6] = test system: MEF; assay: Induction of apoptosis in Bid-deficient MEF assessed as appearance of fragmented nuclei and cell membrane blebbing at 15 uM after 24 hrs by DAPI staining; assay type: functional, cell-based; conditions: Mus musculus; how it was run: as §2
[7] = test system: MEF; assay: Induction of apoptosis in Bak-deficient MEF assessed as appearance of fragmented nuclei and cell membrane blebbing at 15 uM after 24 hrs by DAPI staining; assay type: functional, cell-based; conditions: Mus musculus; how it was run: as §2
[8] = test system: MEF; assay: Induction of apoptosis in Bax-deficient MEF assessed as appearance of fragmented nuclei and cell membrane blebbing at 15 uM after 24 hrs by DAPI staining; assay type: functional, cell-based; conditions: Mus musculus; how it was run: as §2
[9] = test system: MEF; assay: Induction of apoptosis in Bax/Bak-deficient MEF assessed as appearance of fragmented nuclei and cell membrane blebbing at 15 uM after 24 hrs by DAPI staining; assay type: functional, cell-based; conditions: Mus musculus; how it was run: as §2
[10] = test system: MEF; assay: Induction of apoptosis in wild-type MEF assessed as appearance of fragmented nuclei and cell membrane blebbing after 24 hrs by DAPI staining; assay type: functional, cell-based; conditions: Mus musculus; how it was run: as §2
[11] = test system: MEF; assay: Induction of apoptosis in Bcl2-deficient MEF assessed as appearance of fragmented nuclei and cell membrane blebbing after 24 hrs by DAPI staining; assay type: functional, cell-based; conditions: Mus musculus; how it was run: as §2
[12] = test system: MEF; assay: Induction of apoptosis in Bad-deficient MEF assessed as appearance of fragmented nuclei and cell membrane blebbing after 24 hrs by DAPI staining; assay type: functional, cell-based; conditions: Mus musculus; how it was run: as §2
[13] = test system: MEF; assay: Induction of apoptosis in Bid-deficient MEF assessed as appearance of fragmented nuclei and cell membrane blebbing after 24 hrs by DAPI staining; assay type: functional, cell-based; conditions: Mus musculus; how it was run: as §2
[14] = test system: MEF; assay: Induction of apoptosis in Bak-deficient MEF assessed as appearance of fragmented nuclei and cell membrane blebbing after 24 hrs by DAPI staining; assay type: functional, cell-based; conditions: Mus musculus; how it was run: as §2
[15] = test system: MEF; assay: Induction of apoptosis in Bax-deficient MEF assessed as appearance of fragmented nuclei and cell membrane blebbing after 24 hrs by DAPI staining; assay type: functional, cell-based; conditions: Mus musculus; how it was run: as §2
[16] = test system: MEF; assay: Induction of apoptosis in Bax/Bak-deficient MEF assessed as appearance of fragmented nuclei and cell membrane blebbing after 24 hrs by DAPI staining; assay type: functional, cell-based; conditions: Mus musculus; how it was run: as §2
[17] = test system: MEF; assay: Induction of apoptosis in MEF assessed as appearance of cell membrane blebbing at 15 uM after 24 hrs by DAPI staining in presence of caspase inhibitor Ac-DEVD-CHO; assay type: functional, cell-based; conditions: Mus musculus
How it was run: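 MEF cells treated 24 h at 15 µM in presence of caspase inhibitor Ac-DEVD-CHO (10 µM); cell membrane blebbing assessed by microscopy.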

[18] = Cytotoxicity against C57BL/6J mouse primary splenocytes assessed as effect on apoptosis rate at 10 uM after 72 hrs by DAPI staining; assay type: cell-based; conditions: splenocyte
How it was run: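 Primary splenocytes exposed 72 hours to 10 µM; apoptosis rate determined by counting apoptotic nuclei; mean with s.d. reported.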

[19] = test system: Mus musculus; assay: In vivo activation of Bax in mouse LLC1 cells allografted in C57BL/6J mouse at 1 mg/kg, ip qd administered from day 14 to 17 post tumor implantation measured on day 17 by immunoprecipitation assay; assay type: functional, organism-based; parameters: dose 1 mg/kg
How it was run: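 Mice carrying tail-vein-injected LLC1 lung tumors received 1 mg/kg intraperitoneally once daily days 14–17 (vehicle 1% DMSO); on day 17 lung lysates were immunoprecipitated with conformation-specific anti-BAX 6A7 antibody to detect activated BAX.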

[20] = test system: Lewis lung carcinoma cell line; assay: (§3) Antitumor activity against mouse LLC1 cells allografted in C57BL/6J mouse assessed as reduction of tumor lesions at 1 mg/kg, ip qd administered from day 14 to 17 post tumor implantation measured on day 17 by hematoxylin and eosin staining-based microscopic analysis; assay type: functional, organism-based; parameters: dose 1 mg/kg
How it was run: (§4)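 LLC1 cells injected via tail vein on day 0; from day 14 to day 17 mice given intraperitoneal injection once daily at 1 mg/kg, vehicle 1% DMSO; euthanized day 17. Lungs inspected visually, and H&E-stained lung sections scored as tumor burden to lung area ratio versus vehicle controls.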

[21] = test system: Lewis lung carcinoma cell line; assay: as §3, with “decrease in ratio” for “reduction”, “burden to lung area” for “lesions”, “analysis relative to control” for “analysis”; assay type: functional; parameters: scale not given: the % may be the effect or the level left; conditions: route intraperitoneal; how it was run: as §4
[22] = test system: Mus musculus; assay: Toxicity in C57BL/6J mouse allografted with mouse LLC1 cells assessed as mortality at 1 mg/kg, ip qd administered from day 14 to 17 post tumor implantation measured during compound dosing; assay type: organism-based; parameters: dose 1 mg/kg, route intraperitoneal; conditions: in vivo
[23] = test system: Mus musculus; assay: Toxicity in C57BL/6J mouse allografted with mouse LLC1 cells assessed as evidence of gross toxicity at 1 mg/kg, ip qd administered from day 14 to 17 post tumor implantation measured during compound dosing; assay type: organism-based; parameters: dose 1 mg/kg, route intraperitoneal; conditions: in vivo
[24] = test system: Mus musculus; assay: Toxicity in C57BL/6J mouse allografted with mouse LLC1 cells assessed as evidence of behavioral side effect at 1 mg/kg, ip qd administered from day 14 to 17 post tumor implantation measured during compound dosing; assay type: organism-based; parameters: dose 1 mg/kg, route intraperitoneal; conditions: in vivo
[25] = test system: Mus musculus; assay: Toxicity in C57BL/6J mouse allografted with mouse LLC1 cells assessed as change in body weight at 1 mg/kg, ip qd administered from day 14 to 17 post tumor implantation measured during compound dosing; assay type: organism-based; parameters: dose 1 mg/kg, route intraperitoneal; conditions: in vivo
[26] = organism: Mus musculus; assay: Toxicity in C57BL/6J mouse assessed as effect on heart; assay type: organism-based; conditions: in vivo
[27] = organism: Mus musculus; assay: Toxicity in C57BL/6J mouse assessed as effect on femoral muscle; assay type: organism-based, Muscle tissue; conditions: in vivo
[28] = organism: Mus musculus; assay: Toxicity in C57BL/6J mouse assessed as effect on lung; assay type: organism-based; conditions: in vivo
[29] = test system: Lewis lung carcinoma cell line; assay: Antitumor activity against mouse LLC cells allografted in BD2F mouse assessed as tumor growth inhibition at 1.25 mg/kg, ip administered every other day for 5 treatments relative to control; assay type: functional; conditions: route intraperitoneal, read-out: TGI
[30] = test system: Lewis lung carcinoma cell line; assay: Antitumor activity against mouse LLC cells allografted in C57BL/6 mouse assessed as tumor growth inhibition at 60 mg/kg, ip administerd for 14 days measured on day 15 relative to control; conditions: read-out: TGI

Chain of Apoptosis regulator Bcl-2 (P10415 whole entry): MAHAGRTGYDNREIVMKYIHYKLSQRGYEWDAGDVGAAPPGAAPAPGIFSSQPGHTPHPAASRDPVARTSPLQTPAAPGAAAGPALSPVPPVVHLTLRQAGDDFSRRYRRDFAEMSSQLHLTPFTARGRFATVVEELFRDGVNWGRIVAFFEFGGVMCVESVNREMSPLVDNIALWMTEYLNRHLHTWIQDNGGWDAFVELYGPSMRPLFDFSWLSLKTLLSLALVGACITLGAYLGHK
Chain of Bcl-2-like protein 1 (Q07817 whole entry, the tested form may be a part): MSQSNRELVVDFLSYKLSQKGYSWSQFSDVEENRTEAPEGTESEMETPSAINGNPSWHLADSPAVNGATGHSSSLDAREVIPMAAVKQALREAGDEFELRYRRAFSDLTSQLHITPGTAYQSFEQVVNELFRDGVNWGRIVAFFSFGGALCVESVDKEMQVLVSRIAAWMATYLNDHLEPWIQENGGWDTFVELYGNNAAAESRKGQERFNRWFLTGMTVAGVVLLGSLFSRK

Row | Ki [1] | Ki [2] | SMILES | Activity [3] | Activity [4] | Activity [5] | Activity [6] | Activity [7] | Activity [8] | Activity [9] | further results
1 | 1.9 µM | 2.4 µM | CC1=NN(c2nc(-c3ccccc3)cs2)C(=O)/C1=C/c1ccccc1 | Active | Active | Active | Active | Active | Active | inactive | 
2 | 33.9 µM | 3.4 µM | CC1=NN(c2cc(O)cc(-c3ccc(N(C)C)cc3)c2)C(=O)/C1=N\Nc1ccc2ccccc2c1 | Active | Active | Active | Active | Active | inactive | inactive | 
3 | > 100 µM | > 100 µM | CCOc1ccccc1N/N=C1\C(=O)N(c2cc(O)cc(-c3cccs3)c2)N=C1C | inactive |  |  |  |  |  | inactive | 
4 | > 100 µM | > 100 µM | CCOc1ccccc1CC(=O)C1C(=O)N(c2nc(-c3ccccc3)cs2)N=C1C (stereo not drawn) | inactive |  |  |  |  |  | inactive | 
5 | 1.6 µM | 3.1 µM | CC1=NN(c2nc(-c3ccccc3)cs2)C(=O)/C1=C/c1ccc(-c2ccccc2)cc1 | Active | Active | Active | Active | Active | Active | inactive | 
6 | 4.2 µM | > 100 µM | CCOc1ccccc1N/N=C1\C(=O)N(c2cccc(-c3ccc(N(C)C)cc3)c2)N=C1C | Active | Active | Active | Active | Active | Active | inactive | 
7 | 1.6 µM | > 100 µM | CC1=NN(c2nc(-c3ccccc3)cs2)C(=O)/C1=C/C(c1ccccc1)c1ccccc1 | Active | Active | Active | Active | Active | Active | inactive | 
8 | 2 µM | 3.4 µM | CC1=NN(c2nc(-c3ccccc3)cs2)C(=O)/C1=C/c1ccc2ccccc2c1 | Active | Active | Active | Active | Active | Active | inactive | 
9 | > 100 µM | > 100 µM | CCOc1ccccc1N/N=C1\C(=O)N(c2cc(O)cc(-c3ccccc3)c2)N=C1C | Active | Active | Active | Active | Active | inactive | inactive | 

Continued, molecule first:

Row | SMILES | Ki [1] | Ki [2] | Activity [3] | Activity [4] | Activity [5] | Activity [6] | Activity [7] | Activity [8] | Activity [9] | further results
10 | CCOc1ccccc1N/N=C1\C(=O)N(c2cc(O)cc(-c3cccc(N)c3)c2)N=C1C | > 100 µM | > 100 µM | Active | Active | Active | Active | Active | Active | inactive | 
11 | CCOc1ccccc1C(=O)C(=O)C1C(=O)N(c2nc(-c3ccccc3)cs2)N=C1C (stereo not drawn) | > 100 µM | > 100 µM | inactive |  |  |  |  |  | inactive | 
12 | CCOc1ccccc1N/N=C1\C(=O)N(c2cc(O)cc(-c3ccc(N(C)C)cc3)c2)N=C1C | 12 µM | > 100 µM |  |  |  |  |  |  |  | EC50 [10]: 1.1 µM; EC50 [11]: 0.6 µM; EC50 [12]: 0.8 µM; EC50 [13]: 0.7 µM; EC50 [14]: 1.3 µM; EC50 [15]: > 50 µM; EC50 [16]: > 50 µM; Activity [17]: inactive; Activity [18]: Non-toxic; Activity [19]: Active; Activity [20]: Active; Activity [21]: 50%; Activity [22]: Non-toxic; Activity [23]: Non-toxic; Activity [24]: Non-toxic; Activity [25]: Non-toxic; Activity [26]: Non-toxic; Activity [27]: Non-toxic; Activity [28]: Non-toxic
13 | CCOc1ccccc1N/N=C1\C(=O)N(c2cc(O)cc(-c3ccc(C(C)C)cc3)c2)N=C1C | 1.9 µM | 15.5 µM | Active | Active | Active | Active | Active | Active | inactive | 
14 | CCOc1ccccc1N/N=C1/C(=O)N(c2nc(-c3ccccc3)cs2)N=C1C | 3 µM | > 100 µM |  |  |  |  |  |  |  | EC50 [10]: 7.7 µM; EC50 [11]: 3.2 µM; EC50 [12]: 3.5 µM; EC50 [13]: 4 µM; EC50 [14]: 6 µM; EC50 [15]: > 50 µM; EC50 [16]: > 50 µM
15 | CCOc1ccccc1N/N=C1\C(=O)N(c2cc(O)cc(-c3ccncc3)c2)N=C1C | > 100 µM | 30.9 µM | Active | Active | Active | Active | Active | inactive | inactive | 
16 | COc1cccc2c1C(=O)c1c(O)c3c(c(O)c1C2=O)C[C@@](O)(C(=O)CO)C[C@@H]3O[C@H]1C[C@H](N)[C@H](O)[C@H](C)O1 [DOXORUBICIN] |  |  |  |  |  |  |  |  |  | inhibition in vivo at 1.25 mg/kg [29]: 40%
17 | CC1=NN(c2nc(-c3ccccc3)cs2)C(=O)/C1=C/c1ncc[nH]1 | 2 µM | 6.8 µM | Active | Active | Active | Active | Active | Active | inactive | 
18 | O=P1(N(CCCl)CCCl)NCCCO1 (stereo not drawn) [CYCLOPHOSPHAMIDE ANHYDROUS] |  |  |  |  |  |  |  |  |  | inhibition in vivo at 60 mg/kg [30]: 40%
